Screening data (PubChem)
Most compounds without a hit are left out; they make up all but 12% or so of the library.
Diaphorase inh: diaphorase inhibitors and chemical oxidizers, primary screen, counter-screen for diaphorase-coupled primary assays, biochemical, uHTS, resorufin fluorescence; diaphorase resazurin-to-resorufin fluorescence, NADH, 16 min; bacterial (C. kluyveri) enzyme, not human; inhibition, % at 20 µM; 190,000 compounds, 0.69% hits; AID 1217, 2008;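 active = primary screen inhibition at 20 µM above a set limit, cut at about 50% in these data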;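 also: plate controls were DMSO with full reaction for no effect and wells lacking NADH for full effect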
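Test system: bacterial diaphorase enzyme (C. kluyveri); Quantity: 0.14 U/mL diaphorase, enzyme working solution; Times: reaction incubation of 16 min at room temperature; Measured by: fluorescence of resorufin formed from resazurin, Ex 544/Em 590 nm; Benchmarks: positive control minus NADH, DMSO neutral control.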
Diaphorase act: compounds boosting diaphorase resazurin reduction – biochemical, uHTS, resorufin fluorescence, counter-screen for diaphorase-coupled primary assays, primary screen. activation factor at 20 µM. 190,000 compounds, 0.005% hits. Diaphorase/resazurin coupled assay, 16 min; active compounds read high; 1 = vehicle wells, 0 = NADH-free wells;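 active = diaphorase activity raised at least twofold by the compound at 20 µM; inactive = activation factor below 2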
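System – purified diaphorase enzyme from Clostridium kluyveri · Input – enzyme 0.07 U/mL final · Also added – final NADH 0.114 mM, resazurin 0.1 mM · Measured by – fluorescence of resorufin, 544 nm excitation, 590 nm emission · Timing – 16 min enzyme reaction, ambient temperature · Measure – resorufin increase flagging diaphorase activators or reducers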
Cl transport mod: KCC2 cotransporter modulators, thallium flux, primary screen, cell-based, HEK293 KCC2, FluoZin-2 fluorescence, MLSMR | Solute carrier family 12 member 5 (Homo sapiens), Q9H2X9 | B-score of Tl+ flux slope (higher = more flux/activation; lower = inhibition) at 10 µM | KCC2 cells, thallium flux FluoZin-2 fluorescence | 190,000 compounds, 2.2% hits;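 active = thallium flux slope and its plate-corrected score both differing from the plate sample mean at a set confidence after two filtering rounds, in either direction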;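 also: slope of fluorescence scaled to starting intensity during 10 to 20 s after thallium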
L major viab: Leishmania major promastigote growth inhibition, primary screen; AID 1063, 2008; inhibition, % at 10 µM; Leishmania major promastigotes, resazurin fluorescence viability; 200,000 compounds, 9% hits; in the data active = inhibition above about 50%;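 also: promastigotes grown with compound for 44 hours at 28 °C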
WT yeast gro inh: growth inhibition of WT strain, primary screen, mitochondrial fusion inhibitor project, WT and mutant strains, chemical genetic; mitochondrial fusion phenotypic screen; inhibition, % at 10 µM; 190,000 compounds, 2.1% hits; in the data active = inhibition above about 58%; tested in S. cerevisiae
ROMK primary: ROMK potassium channel modulators, primary screen, cell-based, thallium flux, MLSMR library; ATP-sensitive inward rectifier potassium channel 1 (Homo sapiens), P48048; B-score at 10 µM; AID 1918, 2009; 130,000 compounds, 2% hits; Tet-inducible ROMK, thallium flux fluorescence; actives lie on both sides;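 active = signal ratio slope over the read window, or its plate-corrected B-score, at least 3 SD from the plate mean, either direction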;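 also: B-score of the F/F0 ratio slope over 7 to 12 s after thallium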
The depositor's hits bear a star; i = inactive; nt = no result given.

SMILES	Diaphorase inh	Diaphorase act	Cl transport mod	L major viab	WT yeast gro inh	ROMK primary
Cc1cccc(-c2noc(CN(C(=O)c3c(-c4ccccc4Cl)noc3C)C(C)C)n2)c1	26	0.7	-0.028	16	38	nt
CC(C)c1cccc(OCCCCN(C)C)c1	18	0.8	0.19	86*	2	-0.0014
CN(c1ccccc1)S(=O)(=O)c1ccc(NC(=O)c2cccs2)cc1	27	0.7	0.14	5	8	0.094
CC1CCCCN1C(=S)Nc1ccc(OC(F)F)cc1 (configuration not stated)	15	0.9	0.66	0	-5	nt
CCOc1ccc(CC2c3cc(OCC)c(OCC)cc3CCN2C(=O)c2cc(OC)c(OC)c(OC)c2)cc1OCC (configuration not stated)	5	0.9	nt	55*	13	0.57
CCOC(=O)c1c(C)[nH]c(C(=O)COC(=O)CCC2CCCC2)c1C	10	0.9	0.17	-1	2	-0.1
CC1(c2cc([N+](=O)[O-])cc([N+](=O)[O-])c2)CC(C)(C)N(C(=O)c2ccccc2)c2ccccc21 (configuration not stated)	20	0.8	nt	98*	40	nt
O=C(CN1CCOCC1)Nc1ccc(S(=O)(=O)N2CCCCCC2)cc1	20	0.8	nt	2	2	nt
CCc1nc2oc3cc(OC)ccc3c(=O)c2c(=O)n1Cc1ccccc1	12	0.9	nt	95*	6	-0.42
N/C(Cc1ccc([N+](=O)[O-])cc1)=N\OC(=O)c1ccc2ccccc2c1	-6	1.1	0.74	17	81*	nt
CCc1ccc(-c2nn(-c3ccccc3)cc2C2SCC(=O)N2Cc2ccco2)cc1 (configuration not stated)	20	0.8	1	98*	nt	0.0077
Cc1cccc(NCc2ccc(O)c3ncccc23)c1	78*	0.2	1.2	-4	-1	-0.0024
COc1ccc(C2=C(C=Nc3c(C)n(C)n(-c4ccccc4)c3=O)C(c3ccccc3C)c3ccccc3O2)cc1OC (configuration not stated)	20	0.8	-0.16	39	10	0.084
O=C(Nc1cccc2ccccc12)NC1Cc2ccccc2C1	nt	nt	0.19	nt	nt	0.37
Cc1nn(CC(=O)OC(C)C(=O)Nc2ccccc2[N+](=O)[O-])c(C)c1[N+](=O)[O-] (configuration not stated)	4	1	0.013	-1	-17	nt
CCn1c(C)c2c(C)nnc(C)c2c1C	6	0.9	nt	19	4	nt
COc1cccc(NC(=O)COC(=O)c2c3c(nc4ccccc24)CCC(C)C3)c1 (configuration not stated)	30	0.7	-1.4	54*	-31	nt
Cc1cccc(NC(=O)CSc2ccc(-c3ccco3)nn2)c1	35	0.6	-2.5	19	5	nt
CC(C)(C)OC(=O)NNC1CC(=O)N(c2ccccc2F)C1=O (configuration not stated)	11	0.9	0.8	-4	5	-0.42
CC(C)(CO)CNC(=O)c1ccc(OC2CCN(C(=O)C3CC3)CC2)cc1	-10	1.1	0.083	1	10	-0.034
S=C1NCCc2ccc(Cl)cc2C1c1ccccc1Cl (configuration not stated)	17	0.8	0.42	5	68*	nt
COCCNC(=S)N1CCN(C/C=C/c2ccccc2)CC1	12	0.9	-0.81	1	-2	-0.39
O=C(c1cccs1)N(Cc1ccccn1)Cc1ccco1	-1	1	-0.41	-1	18	nt
O=C(Nc1nc(NC(=O)c2ccco2)n(-c2ccccc2)n1)c1ccccc1	-10	1.1	0.92	100*	8	0.55
COc1ccc(NC(=O)Cn2cnc3sc(C)c(S(=O)(=O)N4CCN(C)CC4)c3c2=O)cc1OC	2	1	-0.042	3	-4	-0.013
SMILES	Diaphorase inh	Diaphorase act	Cl transport mod	L major viab	WT yeast gro inh	ROMK primary
COc1cc(NC(=O)c2ccco2)c(OC)cc1NC(=O)Nc1ccccc1Cl	8	0.9	0.15	72*	-7	-0.29
COc1ccc(C2=Nc3cccc4cccc(c34)N2)cc1	23	0.8	-0.94	10	66*	nt
Cc1cccc(C)c1NC(=O)CCCN1CC(C)OC(C)C1 (configuration not stated)	2	1	nt	66*	-5	0.71
O=C1[C@H]2C(c3ccccc3)=NN(c3ccccc3)[C@H]2C(=O)N1c1ccccc1	14	0.9	-0.026	0	16	0.093
CC1CN(c2cc(-c3ccccc3)c3ccccc3n2)CC(C)O1 (configuration not stated)	15	0.9	0.054	100*	76*	0.014
CCN1/C(=C/c2cc[n+](C)cc2)C=Cc2cc(C)ccc21	18	0.8	-0.23	100*	70*	-0.64
CCCC(=O)Nc1ccccc1Sc1ncnc2scc(-c3ccccc3)c12	13	0.9	-3.6	55*	18	-0.064
O=C(NCc1ccccc1Cl)c1cnccn1	14	0.9	0.55	-5	75*	nt
CCOc1ccc(NC(=O)CN2C(=O)NC(CCSC)C2=O)cc1 (configuration not stated)	-1	1	0.053	-4	-24	0.54
Cc1ccc(S(=O)(=O)NN2C(=O)c3ccccc3NC2c2ccco2)cc1 (configuration not stated)	12	0.9	0.13	-1	-3	0.53
CCC(C)NCCCCOc1cc(C)cc(C(C)C)c1 (configuration not stated)	-9	1.1	1.6	91*	13	-0.81
CN(CC(=O)Nc1ccc(S(=O)(=O)N2CCCC2)cc1)Cc1ccc(Cl)cc1	21	0.8	0.87	17	-4	0.89
C=CCn1c(=S)[nH]c2nc3c(cc2c1=O)CCCC3	4	1	126*	2	1	nt
CCC(=O)NNc1nc2c(C)cc(C)cc2s1	8	0.9	nt	-6	14	0
CCN(CC)S(=O)(=O)c1ccc(N2CCOCC2)c(NC(=O)c2cccc3ccccc23)c1	20	0.8	-1.1	5	-22	nt
O=c1c(C(c2nnnn2C2CCCCC2)N2CCCCC2)coc2ccc(Cl)cc12 (configuration not stated)	1	1	-1.2	62*	28	-0.8
O=C1NCC(COc2ccc(Cl)cc2)O1 (configuration not stated)	-14	1.1	0.72	-7	7	-0.41
Cn1c(N/N=C\c2cccc(O)c2)cc(=O)n(C)c1=O	7	0.9	0	-6	-6	0.18
CCOc1nc(NCc2ccco2)nc(Nc2ccc(OC)cc2)n1	11	0.9	-0.69	84*	6	0.051
Cc1ccc(N=Cc2c(O)n(-c3cc(Cl)ccc3N3CCOCC3)c(=O)c3ccccc23)cc1C	17	0.8	-0.081	70*	8	-0.19
Cc1ccnc(N=Cc2c(O)ccc3oc4c(c23)CCCC4)c1	21	0.8	-0.038	90*	-4	-0.83
Cc1ccccc1OCC(=O)Nc1ccc2c(c1)OCCO2	nt	nt	-0.71	nt	nt	nt
